Assay results: ChEMBL document CHEMBL4145462, “Nitrogen-containing ecdysteroid derivatives vs. multi-drug resistance in cancer: Preparation and antitumor activity of oximes, oxime ethers and a lactam” (Eur J Med Chem, 2018)

Tests used:
[1] = Cytotoxicity against mouse L5178 cells expressing human ABCB1 after 48 hrs by MTT assay; assay type: functional, cell-based; conditions: L5178, 48 h
In short: (§1)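 Parental mouse lymphoma L5178 and the MDR line made by pHa MDR1/A retrovirus transfection, selected with 60 µg/L colchicine. Grown in McCoy's 5A with horse serum at 37°C, 5% CO2. 5 x 10^4 cells/well, serial compound dilutions, 48 h. MTT added to 0.5 mg/mL final for 4 h, then 10% SDS in 0.01 M HCl overnight, OD read at 540 and 630 nm. IC50 taken as median cytotoxic activity (Dm) from control lanes of checkerboard plates, n=2.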

ABCB1 (P-glycoprotein) [2] = target: T1, ABCB1 (P-glycoprotein) (Homo sapiens, UniProt P08183); test: Inhibition of human ABCB1 expressed in mouse L5178 cells assessed as increase in rhodamine-123 accumulation at 2 uM after 10 mins by flow cytometric analysis relative to control; assay type: cell-based; conditions: mouse L5178 cells expressing human ABCB1, probe rhodamine-123
T1 sequence (P08183 whole entry): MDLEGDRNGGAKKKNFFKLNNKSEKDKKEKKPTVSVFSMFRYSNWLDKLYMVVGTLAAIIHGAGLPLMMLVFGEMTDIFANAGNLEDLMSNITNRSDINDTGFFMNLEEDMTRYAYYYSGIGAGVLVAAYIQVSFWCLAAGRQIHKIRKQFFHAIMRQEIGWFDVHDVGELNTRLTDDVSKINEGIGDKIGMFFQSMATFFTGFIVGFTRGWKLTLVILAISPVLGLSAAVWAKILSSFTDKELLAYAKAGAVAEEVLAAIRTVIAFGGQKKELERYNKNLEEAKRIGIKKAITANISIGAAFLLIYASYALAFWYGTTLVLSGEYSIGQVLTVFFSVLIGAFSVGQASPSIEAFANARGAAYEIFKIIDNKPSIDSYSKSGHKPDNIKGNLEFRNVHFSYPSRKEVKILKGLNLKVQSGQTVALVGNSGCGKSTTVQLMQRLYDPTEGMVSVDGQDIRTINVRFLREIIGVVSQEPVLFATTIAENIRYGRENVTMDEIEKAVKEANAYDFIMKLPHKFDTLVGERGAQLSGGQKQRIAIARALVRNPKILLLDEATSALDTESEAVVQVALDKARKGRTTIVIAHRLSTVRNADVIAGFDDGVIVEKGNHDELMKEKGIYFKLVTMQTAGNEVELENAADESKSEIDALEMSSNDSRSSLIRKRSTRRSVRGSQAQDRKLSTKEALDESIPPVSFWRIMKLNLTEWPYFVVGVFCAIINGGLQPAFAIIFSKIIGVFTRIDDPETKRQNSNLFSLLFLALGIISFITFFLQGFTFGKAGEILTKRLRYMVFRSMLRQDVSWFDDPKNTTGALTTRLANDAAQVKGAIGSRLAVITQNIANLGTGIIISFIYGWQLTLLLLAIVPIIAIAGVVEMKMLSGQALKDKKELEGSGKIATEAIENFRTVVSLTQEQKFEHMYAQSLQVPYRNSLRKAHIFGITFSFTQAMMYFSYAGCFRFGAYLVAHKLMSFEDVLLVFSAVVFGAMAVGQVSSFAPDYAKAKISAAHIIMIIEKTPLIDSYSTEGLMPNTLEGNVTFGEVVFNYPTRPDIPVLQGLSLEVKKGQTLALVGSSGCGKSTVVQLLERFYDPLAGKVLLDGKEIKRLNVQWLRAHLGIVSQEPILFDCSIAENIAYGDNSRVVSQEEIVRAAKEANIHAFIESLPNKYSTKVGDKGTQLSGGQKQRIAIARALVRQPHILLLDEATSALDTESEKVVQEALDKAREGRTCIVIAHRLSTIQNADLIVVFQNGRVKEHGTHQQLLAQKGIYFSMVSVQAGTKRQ
In short: (§2)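 Cells at 2 × 10^6/mL were preincubated 10 min with compound. Rhodamine 123 then added to 5.2 µM final, 20 min at 37 °C. Cells washed twice in PBS, resuspended and read by flow cytometry. Percent inhibition was scaled between MDR-cell accumulation (0%) and parental L5178 accumulation (100%). Controls: 100 nM tariquidar (positive) and 2% DMSO (negative).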

[3] = Cytotoxicity against mouse L5178 cells after 48 hrs by MTT assay; assay type: functional, cell-based; conditions: L5178, 48 h; in short: as §1
ABCB1 (P-glycoprotein) [4] = target: T1, ABCB1 (P-glycoprotein); test: Inhibition of human ABCB1 expressed in mouse L5178 cells assessed as increase in rhodamine-123 accumulation at 20 uM after 10 mins by flow cytometric analysis relative to control; assay type: cell-based; conditions: mouse L5178 cells expressing human ABCB1, probe rhodamine-123; in short: as §2
[5] = Synergistic cytotoxicity against mouse L5178 cells assessed as combination index at ED90 using 600:1 test compound to doxorubicin ratio after 48 hrs by MTT-based checkerboard microplate method; assay type: functional
In short: (§3)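 Checkerboard microplate combinations of compound with doxorubicin at constant molar ratios. 5 × 10^4 cells/well in McCoy's 5A, 48 h at 37°C, 5% CO2. MTT added to 0.5 mg/mL final for 4 h, SDS/HCl overnight, OD read at 540 and 630 nm. Combination indices derived per ratio for 50%, 75% and 90% growth inhibition by median-effect analysis.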

[6] = Synergistic cytotoxicity against mouse L5178 cells assessed as combination index at ED50 using 150:1 test compound to doxorubicin ratio after 48 hrs by MTT-based checkerboard microplate method; assay type: functional; in short: as §3
[7] = Synergistic cytotoxicity against mouse L5178 cells expressing human ABCB1 assessed as combination index at ED90 using 60:1 test compound to doxorubicin ratio after 48 hrs by MTT-based checkerboard microplate method; assay type: functional; in short: as §3
[8] = Synergistic cytotoxicity against mouse L5178 cells assessed as combination index at ED50 using 300:1 test compound to doxorubicin ratio after 48 hrs by MTT-based checkerboard microplate method; assay type: functional; in short: as §3
[9] = Synergistic cytotoxicity against mouse L5178 cells expressing human ABCB1 assessed as combination index at ED50 using 60:1 test compound to doxorubicin ratio after 48 hrs by MTT-based checkerboard microplate method; assay type: functional; in short: as §3
[10] = Synergistic cytotoxicity against mouse L5178 cells assessed as combination index at ED75 using 300:1 test compound to doxorubicin ratio after 48 hrs by MTT-based checkerboard microplate method; assay type: functional; in short: as §3
[11] = Synergistic cytotoxicity against mouse L5178 cells expressing human ABCB1 assessed as combination index at ED75 using 60:1 test compound to doxorubicin ratio after 48 hrs by MTT-based checkerboard microplate method; assay type: functional; in short: as §3
[12] = Synergistic cytotoxicity against mouse L5178 cells expressing human ABCB1 assessed as combination index at ED90 using 15:1 test compound to doxorubicin ratio after 48 hrs by MTT-based checkerboard microplate method; assay type: functional; in short: as §3
[13] = Synergistic cytotoxicity against mouse L5178 cells assessed as combination index at ED90 using 150:1 test compound to doxorubicin ratio after 48 hrs by MTT-based checkerboard microplate method; assay type: functional; in short: as §3
[14] = Synergistic cytotoxicity against mouse L5178 cells assessed as combination index at ED90 using 300:1 test compound to doxorubicin ratio after 48 hrs by MTT-based checkerboard microplate method; assay type: functional; in short: as §3
[15] = Synergistic cytotoxicity against mouse L5178 cells assessed as combination index at ED75 using 150:1 test compound to doxorubicin ratio after 48 hrs by MTT-based checkerboard microplate method; assay type: functional; in short: as §3
[16] = Synergistic cytotoxicity against mouse L5178 cells expressing human ABCB1 assessed as combination index at ED90 using 30:1 test compound to doxorubicin ratio after 48 hrs by MTT-based checkerboard microplate method; assay type: functional; in short: as §3
[17] = Synergistic cytotoxicity against mouse L5178 cells expressing human ABCB1 assessed as combination index at ED50 using 15:1 test compound to doxorubicin ratio after 48 hrs by MTT-based checkerboard microplate method; assay type: functional; in short: as §3
[18] = Synergistic cytotoxicity against mouse L5178 cells expressing human ABCB1 assessed as combination index at ED75 using 15:1 test compound to doxorubicin ratio after 48 hrs by MTT-based checkerboard microplate method; assay type: functional; in short: as §3
[19] = Synergistic cytotoxicity against mouse L5178 cells expressing human ABCB1 assessed as combination index at ED50 using 30:1 test compound to doxorubicin ratio after 48 hrs by MTT-based checkerboard microplate method; assay type: functional; in short: as §3
[20] = Synergistic cytotoxicity against mouse L5178 cells assessed as combination index at ED75 using 600:1 test compound to doxorubicin ratio after 48 hrs by MTT-based checkerboard microplate method; assay type: functional; in short: as §3
[21] = Synergistic cytotoxicity against mouse L5178 cells assessed as combination index at ED50 using 600:1 test compound to doxorubicin ratio after 48 hrs by MTT-based checkerboard microplate method; assay type: functional; in short: as §3
[22] = Synergistic cytotoxicity against mouse L5178 cells expressing human ABCB1 assessed as combination index at ED75 using 30:1 test compound to doxorubicin ratio after 48 hrs by MTT-based checkerboard microplate method; assay type: functional; in short: as §3
[23] = Synergistic cytotoxicity against mouse L5178 cells assessed as combination index at ED50 using 37.5:1 test compound to doxorubicin ratio after 48 hrs by MTT-based checkerboard microplate method; assay type: functional; in short: as §3
SiHa = test: Antiproliferative activity against human SiHa cells after 72 hrs by MTT assay; assay type: functional, cell-based
In short: (§4)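 Cells grown in MEM with 10% FCS, 1% non-essential amino acids and 1% penicillin-streptomycin. Seeded at 5000 cells/well, exposed to 0.1–30.0 µM compound for 72 h. MTT (5 mg/ml solution) was then added for 4 h, formazan dissolved in DMSO, and absorbance read at 545 nm. Cisplatin served as positive control. IC50 came from sigmoidal dose–response fits (log inhibitor vs normalized response, variable slope).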

HeLa = test: Antiproliferative activity against human HeLa cells after 72 hrs by MTT assay; assay type: functional, cell-based; in short: as §4
[24] = Synergistic cytotoxicity against mouse L5178 cells assessed as combination index at ED90 using 75:1 test compound to doxorubicin ratio after 48 hrs by MTT-based checkerboard microplate method; assay type: functional; in short: as §3
[25] = Synergistic cytotoxicity against mouse L5178 cells assessed as combination index at ED50 using 75:1 test compound to doxorubicin ratio after 48 hrs by MTT-based checkerboard microplate method; assay type: functional; in short: as §3
MCF7 = test: Antiproliferative activity against human MCF7 cells after 72 hrs by MTT assay; assay type: functional, cell-based; conditions: MCF7, 72 h; in short: as §4
[26] = Synergistic cytotoxicity against mouse L5178 cells assessed as combination index at ED90 using 37.5:1 test compound to doxorubicin ratio after 48 hrs by MTT-based checkerboard microplate method; assay type: functional; in short: as §3
MDA-MB-231 = test: Antiproliferative activity against human MDA-MB-231 cells after 72 hrs by MTT assay; assay type: functional, cell-based; conditions: MDA-MB-231, 72 h; in short: as §4
[27] = Synergistic cytotoxicity against mouse L5178 cells assessed as combination index at ED75 using 37.5:1 test compound to doxorubicin ratio after 48 hrs by MTT-based checkerboard microplate method; assay type: functional; in short: as §3
[28] = Synergistic cytotoxicity against mouse L5178 cells assessed as combination index at ED75 using 75:1 test compound to doxorubicin ratio after 48 hrs by MTT-based checkerboard microplate method; assay type: functional; in short: as §3

Compound	IC50 [1]	inhibition at 10 min, 2 µM (ABCB1 (P-glycoprotein) [2])	IC50 [3]	inhibition at 10 min, 20 µM (ABCB1 (P-glycoprotein) [4])	CI [5]	CI [6]	CI [7]	CI [8]	CI [9]	CI [10]	CI [11]	CI [12]	CI [13]	CI [14]	CI [15]	CI [16]	CI [17]	CI [18]	CI [19]	CI [20]	also measured
CC(C)(O)CC[C@H]1OC(C)(C)O[C@]1(C)[C@H]1CC[C@@]2(O)C3=CC(=O)[C@@H]4C[C@H]5OC(C)(C)O[C@H]5C[C@]4(C)[C@H]3CC[C@]12C	97.7 µM	2.54%	110 µM	20.9%																	
CC(C)(O)CC[C@H]1OC(C)(C)O[C@]1(C)[C@H]1CC=C2C3=C/C(=N\O)[C@@H]4C[C@H]5OC(C)(C)O[C@H]5C[C@]4(C)[C@H]3CC[C@@]21C	24.6 µM	10.6%	20.9 µM	83%	1.13	0.8	0.27	1.18	0.34	1.11	0.29	0.12	0.78	1.04	0.79	0.16	0.26	0.16	0.25	1.11	CI [21]: 1.1; CI [22]: 0.19
C=CCO/N=C1\C=C2[C@H](CC[C@]3(C)[C@@H]([C@@]4(C)OC(C)(C)O[C@@H]4CCC(C)(C)O)CC[C@@]23O)[C@@]2(C)C[C@@H]3OC(C)(C)O[C@@H]3C[C@@H]12	51.9 µM	21%	31.5 µM	89.4%	1.05	1.03	0.31	1.22	0.24	1.12	0.26	0.13	0.69	1.11	0.81	0.21	0.17	0.13	0.17	1.08	CI [23]: 1.95; IC50 (SiHa): 25.5 µM; IC50 (HeLa): 15.6 µM; CI [24]: 1.27; CI [25]: 1.35; IC50 (MCF7): 13.6 µM; CI [26]: 0.89; IC50 (MDA-MB-231): 21.4 µM; CI [27]: 1.28; CI [21]: 1.19; CI [22]: 0.18; CI [28]: 1.27
CC(C)(O)CC[C@H]1OC(C)(C)O[C@]1(C)[C@H]1CC=C2C3=C/C(=N/O)[C@@H]4C[C@H]5OC(C)(C)O[C@H]5C[C@]4(C)[C@H]3CC[C@@]21C	28.4 µM	7.15%	34.2 µM	81.1%	0.91	0.98	0.28	1.14	0.42	1.17	0.34	0.27	0.61	1.25	0.76	0.2	0.98	0.25	0.32	0.94	CI [21]: 1.01; CI [22]: 0.25
COc1cccc2c1C(=O)c1c(O)c3c(c(O)c1C2=O)C[C@@](O)(C(=O)CO)C[C@@H]3O[C@H]1C[C@H](N)[C@H](O)[C@H](C)O1 [DOXORUBICIN]	4.49 µM		0.08 µM																		
